Measurements as given in ChEMBL document CHEMBL1138564, “Microwave-induced synthesis and anti-microbial activities of 7,10,11,12-tetrahydrobenzo[c]acridin-8(9H)-one derivatives” (2009).
≈ marks a conversion by molar mass, not a printed value. Calls of active or inactive are those of the source. No cut-off for these calls is given here.

Tests used:
Trichoderma viride [1] = experiment: Antimicrobial activity against Trichoderma viride NCIM 1195 at 500 ug/disk after 72 hrs by disk diffusion method; assay type: functional; conditions: NCIM 1195, 72 h, read-out: DIZ
Procedure, shortened: (§1)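 Fungal disc diffusion. 100 µl of suspension at 10⁶ CFU/ml was spread on Sabouraud's dextrose agar. Discs carrying test compound in DMSO were applied, with a DMSO-only disc as negative control. Plates were incubated at 27 °C for 72 h, and the zone of inhibition diameter was measured.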

Penicillium chrysogenum [2] = experiment: Antimicrobial activity against Penicillium chrysogenum NCIM 707 at 1000 ug/disk after 72 hrs by disk diffusion method; assay type: functional
Procedure, shortened: (§2)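 Disc diffusion on Sabouraud's dextrose agar. 100 µl of fungal suspension at 10⁶ CFU/ml is spread on the plate. Discs carry test compounds at two loadings in DMSO; DMSO alone is the negative control. Clotrimazole disc is the positive reference. Plates are incubated at 27 °C for 72 h, and the zone of inhibition diameter is measured.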

Salmonella typhimurium = experiment: Antimicrobial activity against Salmonella Typhimurium NCIM 2501 at 1000 ug/disk after 24 hrs by disk diffusion method; assay type: functional, Salmonella enterica subsp. enterica serovar Typhimurium; conditions: Salmonella enterica, NCIM 2501, 24 h; read-out: DIZ
Procedure, shortened: (§3)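 Disc diffusion. 100 µl of bacterial suspension at 10⁸ CFU/ml was spread on Mueller–Hinton agar. Discs loaded with test compound dissolved in DMSO were placed on the lawn, with a DMSO-only disc as negative control. Plates were incubated at 37 °C for 24 h, and the inhibition zone diameter was measured.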

Aspergillus fumigatus [3] = experiment: Antimicrobial activity against Aspergillus fumigatus NCIM 902 at 1000 ug/disk after 72 hrs by disk diffusion method; assay type: functional; conditions: NCIM 902, 72 h, read-out: DIZ; procedure, shortened: as §2
Rhodotorula mucilaginosa = experiment: Antimicrobial activity against Rhodotorula rubra NCIM 3174 at 500 ug/disk after 72 hrs by disk diffusion method; assay type: functional; conditions: NCIM 3174, 72 h, read-out: DIZ; procedure, shortened: as §1
Escherichia coli [4] = experiment: Antimicrobial activity against Escherichia coli NCIM 2065 after 24 hrs by serial dilution method; assay type: functional; conditions: NCIM 2065, 24 h
Procedure, shortened: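 Broth dilution MIC in nutrient broth, run only for organisms found sensitive in disc diffusion. Compounds are two-fold serially diluted in 1 ml sterile broth per tube, spanning 3.9 to 1000. Inoculated tubes are incubated at 37 °C for 24 h.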

Aspergillus flavus [5] = experiment: Antimicrobial activity against Aspergillus flavus NCIM 902 at 1000 ug/disk after 72 hrs by disk diffusion method; assay type: functional; conditions: NCIM 902, 72 h, read-out: DIZ; procedure, shortened: as §2
Bacillus cereus [6] = experiment: Antimicrobial activity against Bacillus cereus NCIM 2155 at 500 ug/disk after 24 hrs by disk diffusion method; assay type: functional; conditions: NCIM 2155, 24 h, read-out: DIZ
Procedure, shortened: (§4)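 Disc diffusion on Mueller–Hinton agar. 100 µl of bacterial suspension at 10⁸ CFU/ml is spread on the plate. Discs carry test compounds at two loadings, dissolved in DMSO; DMSO alone serves as negative control. Ofloxacin disc is the positive reference. Plates are incubated at 37 °C for 24 h, and the inhibition zone diameter is measured.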

Trichoderma viride [7] = experiment: Antimicrobial activity against Trichoderma viride NCIM 1195 at 1000 ug/disk after 72 hrs by disk diffusion method; assay type: functional; conditions: NCIM 1195, 72 h, read-out: DIZ; procedure, shortened: as §1
Aliivibrio fischeri [8] = experiment: Antimicrobial activity against Vibrio fischeri NCIM 2154 at 500 ug/disk after 24 hrs by disk diffusion method; assay type: functional; conditions: NCIM 2154, 24 h, read-out: DIZ; procedure, shortened: as §3
Lipomyces lipofer [9] = experiment: Antimicrobial activity against Lipomyces lipofer NCIM 3252 at 1000 ug/disk after 72 hrs by disk diffusion method; assay type: functional; conditions: NCIM 3252, 72 h, read-out: DIZ; procedure, shortened: as §2
Bacillus cereus [10] = experiment: Antimicrobial activity against Bacillus cereus NCIM 2155 at 1000 ug/disk after 24 hrs by disk diffusion method; assay type: functional; conditions: NCIM 2155, 24 h, read-out: DIZ; procedure, shortened: as §4
Aspergillus flavus [11] = experiment: Antimicrobial activity against Aspergillus flavus NCIM 902 at 500 ug/disk after 72 hrs by disk diffusion method; assay type: functional; conditions: NCIM 902, 72 h, read-out: DIZ; procedure, shortened: as §2
Aspergillus flavus [12] = experiment: Antimicrobial activity against Aspergillus flavus NCIM 902 after 72 hrs by serial dilution method; assay type: functional; conditions: NCIM 535, 72 h, in the assay text read “NCIM 535” for “NCIM 902”
Procedure, shortened: (§5)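 MIC by broth dilution in Sabouraud's dextrose broth, only for fungi sensitive in disc diffusion. Two-fold serial dilutions of compounds are made in 1 ml broth per tube, range 3.9 to 1000. Inoculated tubes are incubated at 27 °C for 72 h.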

Aspergillus fumigatus [13] = experiment: Antimicrobial activity against Aspergillus fumigatus NCIM 902 at 500 ug/disk after 72 hrs by disk diffusion method; assay type: functional; procedure, shortened: as §2
[14] = test system: Rhodococcus corynebacterioides; experiment: Antimicrobial activity against Corynebacterium rubrum NCIM 2252 at 1000 ug/disk after 24 hrs by disk diffusion method; assay type: functional; conditions: Rhodococcoides corynebacterioides, NCIM 2252, 24 h; read-out: DIZ; procedure, shortened: as §4
Staphylococcus [15] = experiment: Antimicrobial activity against Staphylococcus albus NCIM 2178 at 1000 ug/disk after 24 hrs by disk diffusion method; assay type: functional; conditions: NCIM 2178, 24 h, read-out: DIZ; procedure, shortened: as §3
Escherichia coli [16] = experiment: Antimicrobial activity against Escherichia coli NCIM 2065 at 500 ug/disk after 24 hrs by disk diffusion method; assay type: functional; conditions: NCIM 2065, 24 h, read-out: DIZ; procedure, shortened: as §4
Trichoderma viride [17] = experiment: Antimicrobial activity against Trichoderma viride NCIM 1195 after 72 hrs by serial dilution method; assay type: functional; conditions: NCIM 1195, 72 h
Procedure, shortened: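 MIC by broth dilution in Sabouraud's dextrose broth, run only on fungi found sensitive in the disc assay. Twofold serial dilutions were made in 1 ml broth per tube, covering 3.9 to 1000. Inoculated tubes were incubated at 27 °C for 72 h.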

Escherichia coli [18] = experiment: Antimicrobial activity against Escherichia coli NCIM 2065 at 1000 ug/disk after 24 hrs by disk diffusion method; assay type: functional; conditions: NCIM 2065, 24 h, read-out: DIZ; procedure, shortened: as §4
Bacillus subtilis = experiment: Antimicrobial activity against Bacillus subtilis NCIM 2063 at 500 ug/disk after 24 hrs by disk diffusion method; assay type: functional; conditions: NCIM 2063, 24 h, read-out: DIZ; procedure, shortened: as §4
Proteus vulgaris [19] = experiment: Antimicrobial activity against Proteus vulgaris NCIM 2027 at 1000 ug/disk after 24 hrs by disk diffusion method; assay type: functional; conditions: NCIM 2027, 24 h, read-out: DIZ; procedure, shortened: as §4
Pseudomonas aeruginosa = experiment: Antimicrobial activity against Pseudomonas aeruginosa NCIM 2200 at 500 ug/disk after 24 hrs by disk diffusion method; assay type: functional; procedure, shortened: as §3
Aspergillus parasiticus [20] = experiment: Antimicrobial activity against Aspergillus parasiticus NCIM 904 after 72 hrs by serial dilution method; assay type: functional; conditions: NCIM 904, 72 h; procedure, shortened: as §5
Klebsiella aerogenes = experiment: Antimicrobial activity against Klebsiella aerogenes NCIM 2239 at 500 ug/disk after 24 hrs by disk diffusion method; assay type: functional; conditions: NCIM 2239, 24 h, read-out: DIZ; procedure, shortened: as §4
[21] = test system: Rhodococcus corynebacterioides; experiment: Antimicrobial activity against Corynebacterium rubrum NCIM 2252 at 500 ug/disk after 24 hrs by disk diffusion method; assay type: functional; conditions: Rhodococcoides corynebacterioides, NCIM 2252, 24 h; read-out: DIZ; procedure, shortened: as §4
Proteus vulgaris [22] = experiment: Antimicrobial activity against Proteus vulgaris NCIM 2027 at 500 ug/disk after 24 hrs by disk diffusion method; assay type: functional; conditions: NCIM 2027, 24 h, read-out: DIZ; procedure, shortened: as §4
Penicillium chrysogenum [23] = experiment: Antimicrobial activity against Penicillium chrysogenum NCIM 707 at 500 ug/disk after 72 hrs by disk diffusion method; assay type: functional; procedure, shortened: as §2
Aspergillus parasiticus [24] = experiment: Antimicrobial activity against Aspergillus parasiticus NCIM 904 at 500 ug/disk after 72 hrs by disk diffusion method; assay type: functional; conditions: NCIM 904, 72 h, read-out: DIZ; procedure, shortened: as §2
Lipomyces lipofer [25] = experiment: Antimicrobial activity against Lipomyces lipofer NCIM 3252 at 500 ug/disk after 72 hrs by disk diffusion method; assay type: functional; conditions: NCIM 3252, 72 h, read-out: DIZ; procedure, shortened: as §2
Staphylococcus [26] = experiment: Antimicrobial activity against Staphylococcus albus NCIM 2178 at 500 ug/disk after 24 hrs by disk diffusion method; assay type: functional; conditions: NCIM 2178, 24 h, read-out: DIZ; procedure, shortened: as §3
Aliivibrio fischeri [27] = experiment: Antimicrobial activity against Vibrio fischeri NCIM 2154 after 24 hrs by serial dilution method; assay type: functional; conditions: NCIM 2154, 24 h

With O=C1CCCC2=C1C(c1cccc([N+](=O)[O-])c1)c1ccc3ccccc3c1N2 (configuration not stated) the zone of inhibition at 500 µg/disc (Trichoderma viride [1]) was 9 mm, the “diameter of the inhibition zone (DIZ)” value (Penicillium chrysogenum [2]) was “inactive” and the zone of inhibition at 1000 µg/disc (Salmonella typhimurium) was 10 mm. For the same compound, the zone of inhibition at 1000 µg/disc (Aspergillus fumigatus [3]) was 9 mm, the zone of inhibition at 500 µg/disc (Rhodotorula mucilaginosa) was 10 mm and the MIC (Escherichia coli [4]) was 31.2 µg/mL (≈ 84.2 µM). It also gave a zone of inhibition at 1000 µg/disc (Aspergillus flavus [5]) of 12 mm, a zone of inhibition at 500 µg/disc (Bacillus cereus [6]) of 7 mm and a zone of inhibition at 1000 µg/disc (Trichoderma viride [7]) of 10 mm. The zone of inhibition at 500 µg/disc (Aliivibrio fischeri [8]) was 7 mm, the zone of inhibition at 1000 µg/disc (Lipomyces lipofer [9]) was 10 mm and the zone of inhibition at 1000 µg/disc (Bacillus cereus [10]) was 10 mm. The zone of inhibition at 500 µg/disc (Aspergillus flavus [11]) was 8 mm, the MIC (Aspergillus flavus [12]) was 31.2 µg/mL (≈ 84.2 µM) and the “diameter of the inhibition zone (DIZ)” value (Aspergillus fumigatus [13]) was “inactive”. The zone of inhibition at 1000 µg/disc [14] was 8 mm, the zone of inhibition at 1000 µg/disc (Staphylococcus [15]) was 11 mm and the zone of inhibition at 500 µg/disc (Escherichia coli [16]) was 9 mm. For the same compound, the MIC (Trichoderma viride [17]) was 62.5 µg/mL (≈ 169 µM), the zone of inhibition at 1000 µg/disc (Escherichia coli [18]) was 12 mm and the zone of inhibition at 500 µg/disc (Bacillus subtilis) was 10 mm. The zone of inhibition at 1000 µg/disc (Proteus vulgaris [19]) was 9 mm, the “diameter of the inhibition zone (DIZ)” value (Pseudomonas aeruginosa) was “inactive” and the MIC (Aspergillus parasiticus [20]) was 15.6 µg/mL (≈ 42.1 µM). The zone of inhibition at 500 µg/disc (Klebsiella aerogenes) was 7 mm, the zone of inhibition at 500 µg/disc [21] was 7 mm and the zone of inhibition at 500 µg/disc (Proteus vulgaris [22]) was 7 mm. The “diameter of the inhibition zone (DIZ)” value (Penicillium chrysogenum [23]) was “inactive”, the zone of inhibition at 500 µg/disc (Aspergillus parasiticus [24]) was 11 mm and the zone of inhibition at 500 µg/disc (Lipomyces lipofer [25]) was 8 mm. The zone of inhibition at 500 µg/disc (Staphylococcus [26]) was 8 mm and the MIC (Aliivibrio fischeri [27]) was 125 µg/mL (≈ 337 µM).
